Consider one compound from paper PMC4956519 (Journal of chromatography. B, Analytical technologies in …, 2016).

The format of the data set is in vivo, mice. An outline of the steps: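 Adult male C57BL/6J mice (20–25 g), single i.v. injection 10 mg/kg in 10% Solutol in saline; 5 mice per time point killed at 2, 5, 15, 30, 60 min, cardiac blood centrifuged for plasma. Plasma precipitated with ice-cold acetonitrile containing internal standard, supernatant diluted with water; C8 reversed-phase LC-MS/MS, positive-ion MRM m/z 578.1→217.1/245.0; calibration 0.5–500 ng/mL; non-compartmental analysis.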

[1] abbreviates: male, C57BL/6J, mouse, plasma, iv, 10 mg/kg.

Each structure is given as a SMILES string. Where a SMILES comes first, the peptide text is derived from it. A value given as a limit tells only on which side of the number the result lay.

The AUC(0-inf) is the area under the concentration-time curve extrapolated to infinity. A high value points to high exposure. Usually Cmax stands for the maximum level reached in the sampled fluid or tissue. Usually Vd stands for the apparent volume that relates the amount in the body to the concentration in plasma or blood. Higher therefore signals wide distribution into tissue. As a reminder, the clearance is the rate of elimination divided by the concentration. Read a high clearance as a high capacity for elimination. What is called half-life is how long it takes for the measured level to halve. A lower half-life goes with fast loss. `O=C1N[C@H](Cc2c[nH]c3ccccc23)C(=O)N[C@@H](Cc2ccccc2)C(=O)N2CCC[C@@H]2C(=O)N[C@H]1Cc1ccccc1` [[D-Trp]CJ-15,208, cyclo[Phe-D-Pro-Phe-D-Trp]] (HELM PEPTIDE1{F.[dP].F.[dW]}$PEPTIDE1,PEPTIDE1,1:R1-4:R2$$$V2.0): the “Time to almost complete elimination from plasma” value (10 mg/kg i.v. to mice, LC-MS/MS) is at most 1 h. Further, the AUC0-t (male C57BL/6J mice, 10 mg/kg i.v., plasma, LC-MS/MS, non-compartmental analysis, 5 mice per time point) worked out at 19124.7 ng·min/mL. Under setting [1], this compound gave an AUC(0-inf) of 337 ng·h/mL, a C0 of 1130 ng/mL, a Cmax of 1020 ng/mL and a Vd of 10.1 L/kg. For the same compound, under setting [1], the clearance was found to be 494 mL/min/kg and the half-life worked out at 14.2 min. Further, under “within 15 minutes after 10 mg/kg i.v. to mice, LC-MS/MS”, the “Decline of plasma concentration” value was “over 50%”.
